Activity calls are given as the source filed them. No cut-off for these calls is given here.
Test system: Lipid bilayer
Assay: Immobilized artificial membrane partition coefficient, logK-IAMex of the compound by HPLC analysis
Assay type: physicochemical
Conditions: not given
Summary of the method: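 Run on an IAM.PC.DD2 column. Mobile phase was 0.01 M PBS, or acetonitrile (40% to 25% v/v in 5% steps) in 0.01 M PBS, at pH 7.4. Dead time was taken with methanol. The 100% aqueous value was obtained by linear extrapolation from the acetonitrile runs. Mean of triplicates.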

Compared with C[P+](C)(Bc1cccc(O)c1)c1ccccc1, C[P+](C)(Bc1ccc(O)cc1)c1ccccc1 is higher in logK-IAMex: 1.71 for the first, 1.91 for the second.

First: C[Si](C)(Cc1ccc(O)cc1)c1ccccc1
Second: CC(C)(Cc1ccc(O)cc1)c1ccccc1
The logK-IAMex of the first is higher: 3.05 for the first, 2.73 for the second.

Compared with CC[P+](Bc1ccc(O)cc1)(CC)CC, CC[P+](Bc1cccc(O)c1)(CC)CC is lower in logK-IAMex: 1.81 for the first, 1.59 for the second.

C[P+](C)(C)Bc1cccc(O)c1 and C[P+](C)(C)Bc1ccc(O)cc1 are within 0.2 log units of each other in logK-IAMex: 0.81 for the first, 0.8 for the second.

CC[P+](Bc1cccc(O)c1)(CC)c1ccccc1 and CC[P+](Bc1ccc(O)cc1)(CC)c1ccccc1 are within 0.2 log units of each other in logK-IAMex: 2.28 for the first, 2.46 for the second.

C[Si](C)(C)Cc1ccc(O)cc1 and CC(C)(C)Cc1ccc(O)cc1 are within 0.2 log units of each other in logK-IAMex: 2.38 for the first, 2.22 for the second.

Test system: not listed separately
Assay: Dissociation constant, pKa of the compound by pH-metric method
Assay type: physicochemical
Conditions: in the assay text read “pH-dependent UV absorbance method” for “pH-metric method”
Summary of the method: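 Determined from the change in absorbance at λmax in pH-dependent UV spectra, recorded in 20:80 (w/w) methanol–phosphate buffer over pH 6.0–12.0. Meter pH corrected as pH* = pH(recorded) − 0.01. Triplicate measurements.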

C[P+](C)(Bc1cccc(O)c1)c1ccccc1 and C[P+](C)(Bc1ccc(O)cc1)c1ccccc1 are within 0.2 log units of each other in pKa: 11.3 for the first, 11.2 for the second.

First: C[Si](C)(Cc1ccc(O)cc1)c1ccccc1
Second: CC(C)(Cc1ccc(O)cc1)c1ccccc1
The pKa of the first is higher: 10.9 for the first, 10.7 for the second.

First: CC[P+](Bc1ccc(O)cc1)(CC)CC
Second: CC[P+](Bc1cccc(O)c1)(CC)CC
The pKa of the first is lower: 11 for the first, 11.3 for the second.

C[P+](C)(C)Bc1cccc(O)c1 and C[P+](C)(C)Bc1ccc(O)cc1 are the same in pKa: 11.3 for the first, 11.3 for the second.

First: CC[P+](Bc1cccc(O)c1)(CC)c1ccccc1
Second: CC[P+](Bc1ccc(O)cc1)(CC)c1ccccc1
The pKa of the first is higher: 11.3 for the first, 11.1 for the second.

C[Si](C)(C)Cc1ccc(O)cc1 and CC(C)(C)Cc1ccc(O)cc1 are within 0.2 log units of each other in pKa: 10.7 for the first, 10.8 for the second.

Test system: not listed separately
Assay: Aqueous stability of the compound in PBS assessed as compound remaining at pH 7.4 incubated for 3 hrs by HPLC analysis
Assay type: physicochemical
Conditions: read-out: Stability
Summary of the method: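 Test compound at 0.1 mM in acetonitrile/PBS (5:95 v/v), held 3 h at 37 °C. Analysed by reversed-phase C18 HPLC with the column at 37.0 °C and UV detection at the peak wavelength between 220 and 240 nm. Residual % = peak area at 3 h / peak area at t0 × 100. Mean of triplicate runs.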

Going from C[P+](C)(Bc1cccc(O)c1)c1ccccc1 to C[P+](C)(Bc1ccc(O)cc1)c1ccccc1, the remaining at 3 h falls from 99% to 94.5%.

Compared with C[Si](C)(Cc1ccc(O)cc1)c1ccccc1, CC(C)(Cc1ccc(O)cc1)c1ccccc1 is higher in remaining at 3 h: 96.2% for the first, 99% for the second.

Compared with CC[P+](Bc1ccc(O)cc1)(CC)CC, CC[P+](Bc1cccc(O)c1)(CC)CC is higher in remaining at 3 h: 99.3% for the first, 99.7% for the second.

First: C[P+](C)(C)Bc1cccc(O)c1
Second: C[P+](C)(C)Bc1ccc(O)cc1
The remaining at 3 h of the first is higher: 100% for the first, 99.9% for the second.

Going from CC[P+](Bc1cccc(O)c1)(CC)c1ccccc1 to CC[P+](Bc1ccc(O)cc1)(CC)c1ccccc1, the remaining at 3 h falls from 100% to 97.6%.

Going from C[Si](C)(C)Cc1ccc(O)cc1 to CC(C)(C)Cc1ccc(O)cc1, the remaining at 3 h rises from 89.9% to 92.5%.

Test system: not listed separately
Assay: 1-Octanol/water partition coefficient, logP of the compound by HPLC analysis
Assay type: physicochemical
Conditions: not given

CC(C)[P+](Bc1ccc(O)cc1)(c1ccccc1)C(C)C and CC(C)[P+](Bc1cccc(O)c1)(c1ccccc1)C(C)C are within 0.2 log units of each other in logP: 4.79 for the first, 4.93 for the second.

First: Oc1ccc(B[P+](C2CCCCC2)(C2CCCCC2)C2CCCCC2)cc1
Second: Oc1ccc(B[P+](C2CCCC2)(C2CCCC2)C2CCCC2)cc1
The logP of the first is higher: 7.22 for the first, 6.23 for the second.

C[P+](C)(Bc1cccc(O)c1)c1ccccc1 and C[P+](C)(Bc1ccc(O)cc1)c1ccccc1 are within 0.2 log units of each other in logP: 3.27 for the first, 3.18 for the second.

Compared with C[Si](C)(Cc1ccc(O)cc1)c1ccccc1, CC(C)(Cc1ccc(O)cc1)c1ccccc1 is lower in logP: 5.74 for the first, 5.26 for the second.

CCCC[P+](Bc1cccc(O)c1)(CCCC)CCCC and CCCC[P+](Bc1ccc(O)cc1)(CCCC)CCCC are within 0.2 log units of each other in logP: 6.43 for the first, 6.32 for the second.

CC[P+](Bc1ccc(O)cc1)(CC)CC and CC[P+](Bc1cccc(O)c1)(CC)CC are within 0.2 log units of each other in logP: 3.28 for the first, 3.47 for the second.

C[P+](C)(C)Bc1cccc(O)c1 and C[P+](C)(C)Bc1ccc(O)cc1 are within 0.2 log units of each other in logP: 2.55 for the first, 2.44 for the second.

CC[P+](Bc1cccc(O)c1)(CC)c1ccccc1 and CC[P+](Bc1ccc(O)cc1)(CC)c1ccccc1 are within 0.2 log units of each other in logP: 4.19 for the first, 4.11 for the second.

Going from C[Si](C)(C)Cc1ccc(O)cc1 to CC(C)(C)Cc1ccc(O)cc1, the logP falls from 4.91 to 4.36.

Going from Oc1ccc(B[P+](C2CC2)(C2CC2)C2CC2)cc1 to CC(C)[P+](Bc1ccc(O)cc1)(C(C)C)C(C)C, the logP rises from 3.8 to 4.56.

Biological target: T1, Estrogen receptor (Homo sapiens) (UniProt P03372)
T1 sequence (whole entry): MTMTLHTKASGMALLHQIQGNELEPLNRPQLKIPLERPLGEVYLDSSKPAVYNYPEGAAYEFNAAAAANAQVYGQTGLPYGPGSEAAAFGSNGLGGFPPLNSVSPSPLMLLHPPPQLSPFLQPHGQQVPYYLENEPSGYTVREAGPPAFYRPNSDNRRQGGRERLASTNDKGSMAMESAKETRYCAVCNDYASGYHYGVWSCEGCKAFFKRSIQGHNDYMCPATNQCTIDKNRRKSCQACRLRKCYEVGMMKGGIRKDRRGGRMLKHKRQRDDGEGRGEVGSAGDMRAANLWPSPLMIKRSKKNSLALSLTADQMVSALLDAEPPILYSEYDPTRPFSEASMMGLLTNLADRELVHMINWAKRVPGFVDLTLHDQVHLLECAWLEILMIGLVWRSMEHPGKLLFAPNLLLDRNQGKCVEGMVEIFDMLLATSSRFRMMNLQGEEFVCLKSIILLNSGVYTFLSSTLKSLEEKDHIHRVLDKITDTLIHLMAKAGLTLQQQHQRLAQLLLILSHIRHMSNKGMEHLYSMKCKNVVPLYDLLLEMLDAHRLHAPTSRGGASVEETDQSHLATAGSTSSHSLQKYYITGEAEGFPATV
Assay: (§1) Agonist activity at human ERalpha expressed in HEK293 cells assessed as increase in […] activity incubated for 24 hrs by luciferase based microplate reader assay
Assay type: cell-based
Conditions: not given

In the case of Oc1ccc(B[P+](C2CCCCC2)(C2CCCCC2)C2CCCCC2)cc1, the Activity is reported as “inactive”.
In the case of C[P+](C)(Bc1ccc(O)cc1)c1ccccc1, the Activity is reported as “inactive”.
For Oc1ccc(B[P+](C2CCCC2)(C2CCCC2)C2CCCC2)cc1, the Activity was “inactive”.
In the case of CCCC[P+](Bc1cccc(O)c1)(CCCC)CCCC, the Activity is reported as “inactive”.
For C[P+](C)(C)Bc1cccc(O)c1, the Activity was “inactive”.
In the case of C[P+](C)(C)Bc1ccc(O)cc1, the Activity is reported as “inactive”.
With CC[P+](Bc1ccc(O)cc1)(CC)c1ccccc1 the Activity was “inactive”.
With CCCC[P+](Bc1ccc(O)cc1)(CCCC)CCCC the Activity was “inactive”.

Biological target: T2, Estrogen receptor (Homo sapiens, UniProt P03372)
T2 sequence (P03372 whole entry): T1 sequence (whole entry)
Assay: as §1
Assay type: cell-based
Conditions: not given

Going from CC(C)[P+](Bc1ccc(O)cc1)(c1ccccc1)C(C)C to CC(C)[P+](Bc1cccc(O)c1)(c1ccccc1)C(C)C, the EC50 falls from over 10 µM to 3.45 µM. The second is the more potent here.

First: C[P+](C)(Bc1cccc(O)c1)c1ccccc1
Second: CC[P+](Bc1cccc(O)c1)(CC)c1ccccc1
The EC50 of the first is higher: over 10 µM for the first, 4.09 µM for the second. The second is the more potent here.

Going from C[Si](C)(C)Cc1ccc(O)cc1 to CC[P+](Bc1cccc(O)c1)(CC)CC, the EC50 rises from 1.41 µM to over 10 µM.

Compound Oc1ccc(B[P+](C2CC2)(C2CC2)C2CC2)cc1 has an EC50 of 2.68 µM.
